# Measurements published in ChEMBL document CHEMBL4715736, “Identification of anticancer agents based on the thieno[2,3-b]pyridine and 1H-pyrazole molecular scaffolds” (2016).
# Tests used:
# Type in all cases: functional
# [1] = system: T47D; test: Growth inhibition of human T47D cells assessed as cell growth at 0.01 uM incubated for 48 hrs by sulforhodamine B assay relative to control; conditions: read-out: Activity
# [2] = system: SF-539; test: Growth inhibition of human SF-539 cells assessed as cell growth at 1 uM incubated for 48 hrs by sulforhodamine B assay relative to control; conditions: read-out: Activity
# [3] = system: SK-MEL-28; test: Growth inhibition of human SK-MEL-28 cells assessed as cell growth at 0.01 uM incubated for 48 hrs by sulforhodamine B assay relative to control; conditions: read-out: Activity
# [4] = system: NCI-H322M; test: Growth inhibition of human NCI-H322M cells incubated for 48 hrs by sulforhodamine B assay
# In short: (§1)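 NCI60 panel at the NCI Developmental Therapeutics Program. Only compounds active in the 10 µM screen went to dose-response testing. GI50, the concentration giving 50% of maximal inhibition of proliferation, and TGI, the concentration giving total growth inhibition, were derived from the dose-response curves.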
# [5] = system: SF-268; test: Growth inhibition of human SF-268 cells assessed as cell growth at 0.1 uM incubated for 48 hrs by sulforhodamine B assay relative to control; conditions: read-out: Activity
# [6] = system: SN12C; test: Growth inhibition of human SN12C cells incubated for 48 hrs by sulforhodamine B assay
# In short: (§2)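 NCI DTP 60-line human tumour panel. Dose-response curves were run only for ligands active in the initial 10 µM screen. GI50 (concentration giving 50% of maximal inhibition of proliferation) and TGI (concentration giving total growth inhibition) were derived from these curves.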
# [7] = system: DU-145; test: Growth inhibition of human DU-145 cells incubated for 48 hrs by sulforhodamine B assay
# In short: (§3)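 NCI Developmental Therapeutics Program NCI60 panel. Compounds that were active in the 10 µM one-dose screen went on to dose–response testing. Growth at each concentration is expressed relative to untreated control (100%). GI50 (concentration giving 50% of maximal inhibition of proliferation) and TGI (concentration giving total growth inhibition) were derived from the curves.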
# [8] = system: OVCAR-8; test: Growth inhibition of human OVCAR-8 cells incubated for 48 hrs by sulforhodamine B assay; in short: as §2
# [9] = system: IGROV-1; test: Growth inhibition of human IGROV-1 cells incubated for 48 hrs by sulforhodamine B assay; in short: as §1
# [10] = system: Malme-3M; test: Growth inhibition of human Malme-3M cells assessed as cell growth at 1 uM incubated for 48 hrs by sulforhodamine B assay relative to control; conditions: read-out: Activity
# [11] = system: BT-549; test: Growth inhibition of human BT-549 cells assessed as cell growth at 1 uM incubated for 48 hrs by sulforhodamine B assay relative to control; conditions: read-out: Activity
# [12] = system: NCI/ADR-RES; test: Growth inhibition of human NCI/ADR-RES cells assessed as cell growth at 1 uM incubated for 48 hrs by sulforhodamine B assay relative to control; conditions: read-out: Activity
# [13] = system: Malme-3M; test: Growth inhibition of human Malme-3M cells assessed as cell growth at 0.1 uM incubated for 48 hrs by sulforhodamine B assay relative to control; conditions: read-out: Activity
# [14] = system: HT-29; test: Growth inhibition of human HT-29 cells assessed as cell growth at 100 uM incubated for 48 hrs by sulforhodamine B assay relative to control; conditions: read-out: Activity
# [15] = system: NCI-H226; test: Growth inhibition of human NCI-H226 cells incubated for 48 hrs by sulforhodamine B assay; in short: as §1
# [16] = system: HOP-92; test: Growth inhibition of human HOP-92 cells assessed as cell growth at 0.1 uM incubated for 48 hrs by sulforhodamine B assay relative to control; conditions: read-out: Activity
# [17] = system: MDA-MB-435; test: Growth inhibition of human MDA-MB-435 cells assessed as cell growth at 0.1 uM incubated for 48 hrs by sulforhodamine B assay relative to control; conditions: read-out: Activity
# [18] = system: DU-145; test: Growth inhibition of human DU-145 cells assessed as cell growth at 0.01 uM incubated for 48 hrs by sulforhodamine B assay relative to control; conditions: read-out: Activity; in short: as §3
# [19] = system: RPMI-8226; test: Growth inhibition of human RPMI-8226 cells incubated for 48 hrs by sulforhodamine B assay; in short: as §2
# [20] = system: SF-295; test: Growth inhibition of human SF-295 cells assessed as cell growth at 0.01 uM incubated for 48 hrs by sulforhodamine B assay relative to control; conditions: read-out: Activity
# [21] = system: T47D; test: Growth inhibition of human T47D cells assessed as cell growth at 100 uM incubated for 48 hrs by sulforhodamine B assay relative to control; conditions: read-out: Activity
# [22] = system: MDA-MB-468; test: Growth inhibition of human MDA-MB-468 cells incubated for 48 hrs by sulforhodamine B assay; in short: as §1
# [23] = system: MDA-MB-231; test: Growth inhibition of human MDA-MB-231 cells assessed as cell growth at 100 uM incubated for 48 hrs by sulforhodamine B assay relative to control; conditions: read-out: Activity
# [24] = system: MOLT-4; test: Growth inhibition of human MOLT-4 cells assessed as cell growth at 1 uM incubated for 48 hrs by sulforhodamine B assay relative to control; conditions: read-out: Activity
# [25] = system: OVCAR-8; test: Growth inhibition of human OVCAR-8 cells assessed as cell growth at 0.01 uM incubated for 48 hrs by sulforhodamine B assay relative to control; conditions: read-out: Activity
# [26] = system: T47D; test: Growth inhibition of human T47D cells assessed as cell growth at 1 uM incubated for 48 hrs by sulforhodamine B assay relative to control; conditions: read-out: Activity
# [27] = system: LOX IMVI; test: Growth inhibition of human LOX IMVI cells assessed as cell growth at 1 uM incubated for 48 hrs by sulforhodamine B assay relative to control; conditions: read-out: Activity
# [28] = system: SK-MEL-28; test: Growth inhibition of human SK-MEL-28 cells assessed as cell growth at 100 uM incubated for 48 hrs by sulforhodamine B assay relative to control; conditions: read-out: Activity
# [29] = system: MDA-MB-231; test: Growth inhibition of human MDA-MB-231 cells assessed as cell growth at 0.01 uM incubated for 48 hrs by sulforhodamine B assay relative to control; conditions: read-out: Activity
# [30] = system: CCRF-CEM; test: Growth inhibition of human CCRF-CEM cells assessed as cell growth at 0.1 uM incubated for 48 hrs by sulforhodamine B assay relative to control; conditions: read-out: Activity; in short: as §3
# [31] = system: IGROV-1; test: Growth inhibition of human IGROV-1 cells assessed as cell growth at 100 uM incubated for 48 hrs by sulforhodamine B assay relative to control; conditions: read-out: Activity
# [32] = system: SK-OV-3; test: Growth inhibition of human SK-OV-3 cells incubated for 48 hrs by sulforhodamine B assay; in short: as §2
# [33] = system: MDA-MB-435; test: Growth inhibition of human MDA-MB-435 cells assessed as cell growth at 0.01 uM incubated for 48 hrs by sulforhodamine B assay relative to control; conditions: read-out: Activity
# [34] = system: UACC-257; test: Growth inhibition of human UACC-257 cells incubated for 48 hrs by sulforhodamine B assay; in short: as §2
# [35] = read-out: LC50 (the source's name)
smiles,measurement,setting,value
Nc1c(C(=O)Nc2ccccc2)sc2nc3c(cc12)CN(Cc1ccccc1)CC3,growth at 0.01 µM,[1],99%
same,growth at 1 µM,[2],83%
same,growth at 0.01 µM,[3],100%
same,GI50,[4],> 100 µM
same,TGI,[4],> 100 µM
same,CC50,[4]; [35],> 100 µM
same,growth at 0.1 µM,[5],99%
same,GI50,[6],65.7 µM
same,TGI,[6],> 100 µM
same,CC50,[6]; [35],> 100 µM
same,GI50,[7],14.8 µM
same,TGI,[7],> 100 µM
same,CC50,[7]; [35],> 100 µM
same,GI50,[8],16.8 µM
same,TGI,[8],> 100 µM
same,CC50,[8]; [35],> 100 µM
same,GI50,[9],37.8 µM
same,LC50,[9],> 100 µM
same,TGI,[9],> 100 µM
same,growth at 1 µM,[10],87%
same,growth at 1 µM,[11],90%
same,growth at 1 µM,[12],98%
same,growth at 0.1 µM,[13],88%
same,growth at 100 µM,[14],8%
same,GI50,[15],4.91 µM
same,TGI,[15],> 100 µM
same,CC50,[15]; [35],> 100 µM
same,growth at 0.1 µM,[16],86%
same,growth at 0.1 µM,[17],85%
same,growth at 0.01 µM,[18],106%
same,GI50,[19],55.8 µM
same,LC50,[19],> 100 µM
same,TGI,[19],> 100 µM
same,growth at 0.01 µM,[20],96%
same,growth at 100 µM,[21],19%
same,GI50,[22],17 µM
same,TGI,[22],> 100 µM
same,CC50,[22]; [35],> 100 µM
same,growth at 100 µM,[23],16%
same,growth at 1 µM,[24],97%
same,growth at 0.01 µM,[25],100%
same,growth at 1 µM,[26],83%
same,growth at 1 µM,[27],98%
same,growth at 100 µM,[28],28%
same,growth at 0.01 µM,[29],101%
same,growth at 0.1 µM,[30],96%
same,growth at 100 µM,[31],32%
same,GI50,[32],3.53 µM
same,TGI,[32],> 100 µM
same,CC50,[32]; [35],> 100 µM
same,growth at 0.01 µM,[33],93%
same,GI50,[34],52.8 µM
same,LC50 (concentration killing 50% of cells),[34],> 100 µM
same,TGI,[34],> 100 µM
